The record followed here is ChEMBL document CHEMBL4308850, “Design of a True Bivalent Ligand with Picomolar Binding Affinity for a G Protein-Coupled Receptor Homodimer” (J Med Chem, 2018).

The target in experiment [1] is T1, D(2) dopamine receptor (Homo sapiens, UniProt P14416). Briefly: Displacement of [3H]-YM-09151-2 from dopamine D2 receptor (unknown origin) in sheep brain striatum membranes preincubated with TAT-TM6 D2R peptide for 1 h before addition of compound and radioligand and measured after 2 hrs by scintillation counting. Type of experiment: cell membranes. In short, it runs like this:
(§1)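 Sheep striatal membranes (50 mM Tris-HCl pH 7.4, protease inhibitors; 0.2 mg protein/mL) incubated 2 h at room temperature in Tris-HCl with 10 mM MgCl2, 0.8 nM free [3H]YM-09151-2 and rising ligand concentrations; nonspecific binding with 30 μM dopamine. Filtration on PEI-soaked GF/C, scintillation counting; fitted to two-state dimer model. Lines 5 and 6: membranes preincubated 1 h with the named TAT-TM6 peptide first.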
(Loss of bound radioactivity is the signal in a displacement assay; it reports binding, not function.)

Experiment [2] deals with T1, D(2) dopamine receptor. Briefly: Displacement of [3H]-YM-09151-2 from dopamine D2 receptor (unknown origin) in sheep brain striatum membranes preincubated with TAT-TM6 A2AR peptide for 1 h before addition of compound and radioligand and measured after 2 hrs by scintillation counting. Type of experiment: cell membranes. A digest of the protocol: as §1
For experiment [3], the target named is T1, D(2) dopamine receptor. Briefly: Binding affinity to human dopamine D2 receptor transfected in HEK293 cells co-expressing nYFP (1 to 155 residues) and cYFP (156 to 238 residues) at 100 nM after 10 mins by fluorescence complementation assay. Type of experiment: cell-based. A digest of the protocol: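 HEK-293T cells transiently co-transfected (lipofectamine) with D2R-nYFP and D2R-cYFP; after 48 h, cells in HBSS with 0.1% glucose (20 μg protein, 50,000 cells/well) treated with 100 nM ligand or HBSS for 10 min. Fluorescence read at 530 nm emission, 400 nm excitation; background from cells lacking fusion proteins subtracted.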

In experiment [4] the target is T1, D(2) dopamine receptor. Briefly: Displacement of [3H]-YM-09151-2 from dopamine D2 receptor (unknown origin) in sheep brain striatum membranes after 2 hrs by scintillation counting. Type of experiment: cell membranes. The note with it: Ovis aries (sheep). A digest of the protocol: as §1
The target in experiment [5] is T1, D(2) dopamine receptor. Briefly: Antagonist activity at human dopamine D2 receptor expressed in CHO cells co-expressing A2A receptor assessed as reduction in sumanirole-induced response at 0.5 uM after 90 mins by DMR analysis. Type of experiment: cell-based. In short, it runs like this:
(§2)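 CHO cells stably co-expressing human A2AR and D2R, seeded 7,000/well 24 h before assay (70–80% confluent). Washed into assay buffer (medium, 20 mM HEPES pH 7.15, 0.1% DMSO, 0.1% BSA), equilibrated 2 h at 24°C; 10 min baseline, antagonist added and read 30 min, then sumanirole (100 nM solution) added and DMR wavelength shift (pm) recorded ≥90 min; expressed as % maximal sumanirole effect.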

Experiment [6] addresses T1, D(2) dopamine receptor. Put plainly: Antagonist activity at human dopamine D2 receptor expressed in CHO cells co-expressing A2A receptor assessed as reduction in sumanirole-induced response after 90 mins by DMR analysis. It is filed as cell-based. In short, it runs like this: as §2
For experiment [7], the target named is T1, D(2) dopamine receptor. The note with it: CHO, 1 uM.

Calls of active or inactive are those of the source. The rule behind the calls is not given here.

The term IC50 denotes the concentration needed to halve the response being measured.

T1 sequence (P14416 whole entry): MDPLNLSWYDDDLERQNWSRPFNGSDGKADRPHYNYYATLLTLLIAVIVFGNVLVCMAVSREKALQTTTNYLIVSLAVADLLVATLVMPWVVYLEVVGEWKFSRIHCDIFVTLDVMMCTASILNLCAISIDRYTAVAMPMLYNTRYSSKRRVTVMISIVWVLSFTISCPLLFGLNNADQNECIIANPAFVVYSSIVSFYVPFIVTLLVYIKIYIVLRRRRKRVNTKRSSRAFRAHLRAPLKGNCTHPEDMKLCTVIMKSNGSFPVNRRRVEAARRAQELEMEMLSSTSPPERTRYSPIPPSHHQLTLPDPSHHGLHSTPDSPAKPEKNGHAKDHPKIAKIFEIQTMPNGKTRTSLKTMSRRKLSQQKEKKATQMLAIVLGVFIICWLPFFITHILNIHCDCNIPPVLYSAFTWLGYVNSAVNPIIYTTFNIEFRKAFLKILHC

With `COC(=O)CN(CC(=O)NCCOCCOCCNC(=O)CCC(=O)Nc1ccc(CCN2CN(c3ccccc3)C3(CCN(CCCC(=O)c4ccc(F)cc4)CC3)C2=O)cc1)CC(=O)NCCOCCOCCNC(=O)CCC(=O)Nc1ccc(CCN2CN(c3ccccc3)C3(CCN(CCCC(=O)c4ccc(F)cc4)CC3)C2=O)cc1`, the K at D(2) dopamine receptor [1] was found to be 1.1 nM; on D(2) dopamine receptor [2], 0.05 nM; on D(2) dopamine receptor [4], 0.021 nM. Moreover, the outcome on D(2) dopamine receptor [3] was inactive. The inhibition result at D(2) dopamine receptor [5] is “Active”. The IC50 on D(2) dopamine receptor [6] was determined as 15 nM.
`O=C(O)CCC(=O)Nc1ccc(CCN2CN(c3ccccc3)C3(CCN(CCCC(=O)c4ccc(F)cc4)CC3)C2=O)cc1` returned a K on D(2) dopamine receptor [4] of 0.7 nM.
`COC(=O)CN(CC(=O)NCCCOCCOCCOCCCNC(C)=O)CC(=O)NCCCOCCOCCOCCCNC(=O)CCC(=O)Nc1ccc(CCN2CN(c3ccccc3)C3(CCN(CCCC(=O)c4ccc(F)cc4)CC3)C2=O)cc1` yielded a K at D(2) dopamine receptor [4] of 1.5 nM.
Compound `COC(=O)CN(CC(=O)NCCCOCCOCCOCCCNC(=O)CCC(=O)Nc1ccc(CCN2CN(c3ccccc3)C3(CCN(CCCC(=O)c4ccc(F)cc4)CC3)C2=O)cc1)CC(=O)NCCCOCCOCCOCCCNC(=O)CCC(=O)Nc1ccc(CCN2CN(c3ccccc3)C3(CCN(CCCC(=O)c4ccc(F)cc4)CC3)C2=O)cc1` had a K on D(2) dopamine receptor [4] of 0.07 nM. The inhibition result on D(2) dopamine receptor [5] is “Active”.
As for `O=C(CCCN1CCC2(CC1)C(=O)NCN2c1ccccc1)c1ccc(F)cc1`, the inhibition entry at D(2) dopamine receptor [7] is “Active”.
For the compound `COC(=O)CN(CC(=O)NCCOCCOCCNC(C)=O)CC(=O)NCCOCCOCCNC(=O)CCC(=O)Nc1ccc(CCN2CN(c3ccccc3)C3(CCN(CCCC(=O)c4ccc(F)cc4)CC3)C2=O)cc1`, the K came to 0.8 nM at D(2) dopamine receptor [1], 0.8 nM on D(2) dopamine receptor [2] and 0.77 nM on D(2) dopamine receptor [4]. For the same compound, the result on D(2) dopamine receptor [3] was inactive. For the same compound, the IC50 at D(2) dopamine receptor [6] came to 280 nM.
